# PKA-R2B act = activators of human PKA-R2B complex; P22694+P31323; PKA-R2B holoenzyme dissociation, Cy5-IP20 fluorescence polarization; R2B truncated from residue 108, S112A mutant; 0% DMSO only, 100% 113 µM cGMP; activation, % at 11.4 µM; 340,000 tested, 0.079% active;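 active = activation above a cutoff set at the mean over all compounds plus 3 SD, cut at about 18% in these data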;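 note: higher means more holoenzyme dissociation and a rise in polarization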
# S100A4 MyoIIA = inhibitors of human S100A4 binding to myosin IIA peptide; P26447; S100A4/TAMRA-MyoIIA peptide fluorescence polarization; inhibition, % at 10.7 µM; 360,000 tested, 0.14% active; AID 652163;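 active = mean inhibition of at least 70% across replicates, with every replicate also reaching that level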
# Target sequence (P26447 whole entry, looked up): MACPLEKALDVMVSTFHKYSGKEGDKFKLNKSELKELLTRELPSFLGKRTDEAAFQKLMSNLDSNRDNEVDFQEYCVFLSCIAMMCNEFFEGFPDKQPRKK
#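 Material: S100A4 monomer protein / Buffer or medium: 50 mM HEPES pH 7.2, 10 mM CaCl2, 100 mM KCl / Times: 5 min incubation before reading / Benchmarks: neutral control DMSO, positive control TFP / Reagent: labelled myosin peptide probe, 5 nM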
# PKA-R1A activ = activators of PKA-R1A complex; P00514+P68181; PKA-R1A dissociation, Cy5-IP20 fluorescence polarization; scaled: DMSO 0%, 113 µM cGMP 100%; activation, % at 11.4 µM; 340,000 tested, 0.083% active;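 active = percent activation above the mean of all tested compounds plus 3 SD, cut at about 19% in these data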;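 note: higher means more PKAc released from R1A so a rise in polarization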
# CRFBP-R2 block = antagonists of CRF-binding protein/CRF-R2 receptor complex | HEK293 CRF-R2/CRF-BP, CRF-induced calcium fluorescence | inhibition, % at 11.8 µM | 350,000 tested, 0.59% active | AID 588475;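 active = inhibition of the ligand-induced calcium signal above about 50% at the single tested concentration, limit read from the data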
# SIRT5 block = sirtuin-5 (human) deacylase inhibition; Q9NXA8; Purified SirT5, succinyl-peptide AMC, trypsin-coupled fluorescence; inhibition, % at 15 µM; 330,000 tested, 1.1% active; in the data active = inhibition above about 15%
# Target sequence (Q9NXA8 whole entry, looked up): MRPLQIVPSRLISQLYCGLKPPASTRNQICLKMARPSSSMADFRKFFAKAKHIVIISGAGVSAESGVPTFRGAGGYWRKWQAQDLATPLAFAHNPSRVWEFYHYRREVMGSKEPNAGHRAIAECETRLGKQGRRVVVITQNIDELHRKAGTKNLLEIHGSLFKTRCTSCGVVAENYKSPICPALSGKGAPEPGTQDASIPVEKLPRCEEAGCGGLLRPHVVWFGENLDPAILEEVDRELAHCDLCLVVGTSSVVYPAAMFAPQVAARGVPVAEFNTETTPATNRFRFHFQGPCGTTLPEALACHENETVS
# * hit, by the source's call; . = not tested or not shown. Compounds with a hit are over-represented: about 1.5% of the library has one in this group of screens.
SMILES,PKA-R2B act,S100A4 MyoIIA,PKA-R1A activ,CRFBP-R2 block,SIRT5 block
Cc1ccc(S(=O)(=O)N[C@H]2C=C[C@@H](CC(=O)N3CCN(c4ccccc4)CC3)O[C@H]2CO)cc1,.,29,.,.,-3
COCC#Cc1cnc2c(c1)C(=O)N([C@@H](C)CO)C[C@H](C)[C@@H](CN(C)C(=O)c1cccnc1)O2,.,10,.,.,-3
O=C(C1Cc2ccccc2CN1S(=O)(=O)c1ccc(F)cc1)N1CCOCC1 (stereo not drawn),-10,-1,5,-12,25*
CN1[C@@H]2c3ccc(-c4ccccc4F)c(=O)n3C[C@@H]2[C@@H](CO)[C@@H]1C(=O)NCc1ccncc1,.,1,.,.,4
O=S(=O)(O)c1cccc2cccc(Nc3ccccc3)c12,-5,4,-1,-5,57*
Cc1onc(-c2c(F)cccc2Cl)c1C(=O)N1CCSCC1,.,-4,.,12,-2
Cc1ccc(CN(C)C(=O)CCc2c[nH]c3ccccc23)o1,6,-1,-3,57*,-1
COc1ccccc1CN1[C@H](CO)[C@H]2c3ccccc3N(C(=O)c3ccc(F)cc3)C[C@H]21,.,3,.,.,0
C[C@H]1CN([C@@H](C)CO)C(=O)c2cc(NC(=O)Nc3ccc(C(F)(F)F)cc3)ccc2O[C@H]1CN(C)Cc1ccc2c(c1)OCO2,.,0,.,.,0
CN1C(=O)c2cc(NS(=O)(=O)c3ccc(Cl)cc3)ccc2OC[C@H]2O[C@H](CC(=O)O)CC[C@H]21,.,-9,.,.,-2
CCn1c(CCc2ccccc2)n[nH]c1=S,3,2,3,-3,.
O=C(/C=C/c1cccs1)Nc1ccncc1,2,10,-1,-11,35*
COc1ccc(NC(=O)C2(C)Cc3c(-c4ccc(C(N)=O)cc4)ccnc3O2)cc1OC (stereo not drawn),.,2,.,.,18*
COc1ccc(CN(C)C[C@@H]2Oc3ccc(NC(=O)Cc4ccccc4)cc3CC(=O)N([C@@H](C)CO)C[C@H]2C)cc1,.,84*,.,.,3
O=C1c2cccnc2-c2ncccc21,3,.,0,11,.
CO[C@@H]1CN(C)C(=O)c2ccc(NC(=O)C3CCCCC3)cc2OC[C@@H](C)NC[C@@H]1C,.,11,.,.,-10
C/C=C/c1cccc(-c2nc(C(=O)N3CCN(C)CC3)cc3c2[C@H](CCO)N(C(=O)NC(C)C)C3)c1,.,-2,.,.,-5
COc1ccc(NC(=O)N(C)C[C@@H]2OCCCC[C@H](C)Oc3ccc(NS(=O)(=O)c4ccc(F)cc4)cc3C(=O)N([C@@H](C)CO)C[C@@H]2C)cc1,.,-3,.,.,6
CN1CCN(C(=O)C[C@H]2C=C[C@@H](NC(=O)c3ccc4c(c3)OCO4)[C@@H](CO)O2)CC1,.,14,.,.,-3
CCOC(=O)c1sc2nc(N3CCOCC3)c3c(c2c1N)CCC3,-3,.,-3,3,.
COc1ccc(S(=O)(=O)Nc2ccc3c(c2)CC(=O)N([C@H](C)CO)C[C@H](C)[C@@H](CN(C)CC2CCCCC2)O3)cc1,.,-2,.,.,24*
CN(C)C(=O)c1cccc(-c2ccc3n(c2=O)C[C@H]2[C@H](CO)[C@@H](C(=O)NCC4CC4)N[C@@H]32)c1,.,-1,.,.,-23
C[C@H](CO)N1C[C@H](C)[C@H](CN(C)S(=O)(=O)c2cn(C)cn2)OCCCC[C@H](C)Oc2ccc(NC(=O)CCCN(C)C)cc2C1=O,.,7,.,.,4
Cn1cnc(S(=O)(=O)Nc2ccccc2N2CCOCC2)c1,.,11,.,-5,15*
Cc1cccc(OCC(=O)Nc2ccncc2)c1C,-9,-2,-5,-7,15*
CN(/N=C/c1ccc(Cl)cc1Cl)c1ncc(Cl)cc1C(F)(F)F,3,-3,0,63*,-4
Cc1noc(C)c1S(=O)(=O)N(C)C[C@H]1Oc2ccc(NC(=O)C3CC3)cc2CC(=O)N([C@@H](C)CO)C[C@@H]1C,.,-3,.,.,3
O=C(c1cccs1)N1CCN(c2nc3c(F)cc(F)cc3s2)CC1,-8,1,-1,0,18*
